ChEMBL document CHEMBL4138271, “Crystal Structures and Human Leukemia Cell Apoptosis Inducible Activities of Parthenolide Analogues Isolated from Piptocoma rufescens” (J Nat Prod, 2018)
pIC50: −log10 of the molar value. Activity calls are given as the source filed them. The rule behind the calls is not given here.

Assays:
[1] = system: MOLM-13; experiment: Cytotoxicity against human MOLM13 cells after 72 hrs by MTS assay; type: functional, cell-based; details: MOLM-13, 72 h
[2] = system: EOL1; experiment: Cytotoxicity against human EOL-1 cells after 72 hrs by MTS assay; type: functional, cell-based; details: EOL1, 72 h
[3] = system: HT-29; experiment: Cytotoxicity against human HT-29 cells after 72 hrs by MTS assay; type: functional, cell-based; details: HT-29, 72 h
[4] = system: MOLM-13; experiment: Synergistic antileukemic activity against human MOLM13 cells assessed as concentration required for <= 75% cell survival after 72 hrs in presence of midostaurin by CellTiter 96 AQueous One solution cell proliferation assay; type: functional
[5] = system: EOL1; experiment: Synergistic antileukemic activity against human EOL-1 cells assessed as concentration required for <= 75% cell survival after 72 hrs in presence of midostaurin by CellTiter 96 AQueous One solution cell proliferation assay; type: functional
[6] = system: MOLM-13; experiment: Induction of apoptosis in human MOLM13 cells assessed as live cells at 1.3 uM after 24 hrs by Annexin-V FITC/7-AAD staining based flow cytometric method (reference value: 86.8%); type: functional
[7] = system: MOLM-13; experiment: Induction of apoptosis in human MOLM13 cells assessed as early apoptotic cells at 1.3 uM after 24 hrs by Annexin-V FITC/7-AAD staining based flow cytometric method (reference value: 11.8%); type: functional
[8] = system: MOLM-13; experiment: Induction of apoptosis in human MOLM13 cells assessed as late apoptotic cells at 1.3 uM after 24 hrs by Annexin-V FITC/7-AAD staining based flow cytometric method (reference value: 1.43%); type: functional
[9] = system: MOLM-13; experiment: Induction of apoptosis in human MOLM13 cells assessed as necrotic cells at 1.3 uM after 24 hrs by Annexin-V FITC/7-AAD staining based flow cytometric method (reference value: 0%); type: functional
[10] = system: MOLM-13; experiment: Induction of apoptosis in human MOLM13 cells assessed as live cells at 2.5 uM after 24 hrs by Annexin-V FITC/7-AAD staining based flow cytometric method (reference value: 86.8%); type: functional
[11] = system: MOLM-13; experiment: Induction of apoptosis in human MOLM13 cells assessed as early apoptotic cells at 2.5 uM after 24 hrs by Annexin-V FITC/7-AAD staining based flow cytometric method (reference value: 11.8%); type: functional
[12] = system: MOLM-13; experiment: Induction of apoptosis in human MOLM13 cells assessed as late apoptotic cells at 2.5 uM after 24 hrs by Annexin-V FITC/7-AAD staining based flow cytometric method (reference value: 1.43%); type: functional
[13] = system: MOLM-13; experiment: Induction of apoptosis in human MOLM13 cells assessed as necrotic cells at 2.5 uM after 24 hrs by Annexin-V FITC/7-AAD staining based flow cytometric method (reference value: 0%); type: functional
[14] = system: MOLM-13; experiment: Induction of apoptosis in human MOLM13 cells assessed as live cells at 5 uM after 24 hrs by Annexin-V FITC/7-AAD staining based flow cytometric method (reference value: 86.8%); type: functional
[15] = system: MOLM-13; experiment: Induction of apoptosis in human MOLM13 cells assessed as early apoptotic cells at 5 uM after 24 hrs by Annexin-V FITC/7-AAD staining based flow cytometric method (reference value: 11.8%); type: functional
[16] = system: MOLM-13; experiment: Induction of apoptosis in human MOLM13 cells assessed as late apoptotic cells at 5 uM after 24 hrs by Annexin-V FITC/7-AAD staining based flow cytometric method (reference value: 1.43%); type: functional
[17] = system: MOLM-13; experiment: Induction of apoptosis in human MOLM13 cells assessed as necrotic cells at 5 uM after 24 hrs by Annexin-V FITC/7-AAD staining based flow cytometric method (reference value: 0%); type: functional
[18] = system: EOL1; experiment: Induction of apoptosis in human EOL-1 cells assessed as live cells at 1.3 uM after 24 hrs by Annexin-V FITC/7-AAD staining based flow cytometric method (reference value: 97.5%); type: functional
[19] = system: EOL1; experiment: Induction of apoptosis in human EOL-1 cells assessed as early apoptotic cells at 1.3 uM after 24 hrs by Annexin-V FITC/7-AAD staining based flow cytometric method (reference value: 1.94%); type: functional
[20] = system: EOL1; experiment: Induction of apoptosis in human EOL-1 cells assessed as late apoptotic cells at 1.3 uM after 24 hrs by Annexin-V FITC/7-AAD staining based flow cytometric method (reference value: 0.535%); type: functional
[21] = system: EOL1; experiment: Induction of apoptosis in human EOL-1 cells assessed as necrotic cells at 1.3 uM after 24 hrs by Annexin-V FITC/7-AAD staining based flow cytometric method (reference value: 0.032%); type: functional
[22] = system: EOL1; experiment: Induction of apoptosis in human EOL-1 cells assessed as live cells at 2.5 uM after 24 hrs by Annexin-V FITC/7-AAD staining based flow cytometric method (reference value: 97.5%); type: functional
[23] = system: EOL1; experiment: Induction of apoptosis in human EOL-1 cells assessed as early apoptotic cells at 2.5 uM after 24 hrs by Annexin-V FITC/7-AAD staining based flow cytometric method (reference value: 1.94%); type: functional
[24] = system: EOL1; experiment: Induction of apoptosis in human EOL-1 cells assessed as late apoptotic cells at 2.5 uM after 24 hrs by Annexin-V FITC/7-AAD staining based flow cytometric method (reference value: 0.535%); type: functional
[25] = system: EOL1; experiment: Induction of apoptosis in human EOL-1 cells assessed as necrotic cells at 2.5 uM after 24 hrs by Annexin-V FITC/7-AAD staining based flow cytometric method (reference value: 0.032%); type: functional
[26] = system: EOL1; experiment: Induction of apoptosis in human EOL-1 cells assessed as live cells at 5 uM after 24 hrs by Annexin-V FITC/7-AAD staining based flow cytometric method (reference value: 97.5%); type: functional
[27] = system: EOL1; experiment: Induction of apoptosis in human EOL-1 cells assessed as early apoptotic cells at 5 uM after 24 hrs by Annexin-V FITC/7-AAD staining based flow cytometric method (reference value: 1.94%); type: functional
[28] = system: EOL1; experiment: Induction of apoptosis in human EOL-1 cells assessed as late apoptotic cells at 5 uM after 24 hrs by Annexin-V FITC/7-AAD staining based flow cytometric method (reference value: 0.535%); type: functional
[29] = system: EOL1; experiment: Induction of apoptosis in human EOL-1 cells assessed as necrotic cells at 5 uM after 24 hrs by Annexin-V FITC/7-AAD staining based flow cytometric method (reference value: 0.032%); type: functional
[30] = system: MOLM-13; experiment: Induction of apoptosis in human MOLM13 cells assessed as caspase-3 activation at 10 uM after 72 hrs by immunoblotting analysis; type: functional, cell-based
Summary of the method: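 MOLM-13 cells treated 72 h with test compounds at 10 μM or PKC412 at 10 nM. Cells washed in ice-cold PBS, lysed at 10^8 cells/mL in NP-40 hypertonic buffer (pH 7.5) with protease/phosphatase inhibitors, then run on SDS-PAGE and PVDF. Blots probed 12 h with rabbit monoclonal cleaved caspase-3 (Asp175), β-actin as loading control. Representative of three independent experiments.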

[31] = system: EOL1; experiment: Induction of apoptosis in human EOL-1 cells assessed as caspase-3 activation at 10 uM after 72 hrs by immunoblotting analysis; type: functional, cell-based
Summary of the method: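 EOL-1 cells (RPMI 1640, 10% FBS, 37 °C, 5% CO2) exposed 72 h; compounds at 10 μM, PKC412 at 10 nM. Harvested, PBS-washed, lysed in hypertonic NP-40 buffer with protease/phosphatase inhibitors; SDS-PAGE, PVDF transfer, rabbit monoclonal cleaved caspase-3 (Asp175) antibody 12 h, secondary 1 h, chemiluminescent detection; β-actin loading control. Representative blots of three independent experiments.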

[32] = biological target: Transcription factor p65 (Homo sapiens) (UniProt Q04206); experiment: Inhibition of NFkappaB p65 in human MOLM13 cells at 10 uM after 72 hrs by immunoblotting method; type: cell-based
Transcription factor p65 (Homo sapiens), sequence (Q04206 whole entry): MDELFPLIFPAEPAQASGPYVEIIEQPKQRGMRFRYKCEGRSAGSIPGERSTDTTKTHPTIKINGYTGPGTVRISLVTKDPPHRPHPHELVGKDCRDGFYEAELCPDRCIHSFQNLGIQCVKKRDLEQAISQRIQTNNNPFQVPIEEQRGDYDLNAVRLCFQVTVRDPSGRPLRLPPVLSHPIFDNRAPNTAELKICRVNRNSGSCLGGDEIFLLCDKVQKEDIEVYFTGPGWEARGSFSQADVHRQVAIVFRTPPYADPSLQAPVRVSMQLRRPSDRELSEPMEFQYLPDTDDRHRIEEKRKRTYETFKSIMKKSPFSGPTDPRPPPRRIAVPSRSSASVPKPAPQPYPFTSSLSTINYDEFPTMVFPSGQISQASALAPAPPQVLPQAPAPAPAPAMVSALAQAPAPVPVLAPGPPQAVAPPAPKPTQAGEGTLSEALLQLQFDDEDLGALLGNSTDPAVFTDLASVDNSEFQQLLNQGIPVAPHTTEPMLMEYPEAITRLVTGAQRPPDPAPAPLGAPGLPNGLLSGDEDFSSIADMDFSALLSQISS
Summary of the method: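 MOLM-13 or EOL-1 cells treated 72 h at 10 μM. Cells washed in ice-cold PBS and lysed in hypertonic NP-40 buffer (10 mM HEPES pH 7.5, 0.5 M NaCl) with protease/phosphatase inhibitors. Protein measured by BCA; SDS-PAGE onto PVDF. Probed 12 h with rabbit monoclonal NF-κB-p65 antibody, goat β-actin as loading control, then chemiluminescence. Blots representative of three independent experiments.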

For `C=C1C(=O)O[C@@H]2C[C@@H](C)/C=C\C(=O)[C@](C)(OC(C)=O)C[C@H](OC(=O)/C(C)=C\C)[C@@H]12`, the pIC50 [1] was 5.37, the pIC50 [2] was 5.37 and the pIC50 [3] was 5.92. The Activity [4] was 1.9 µM, the Activity [5] was 2.5 µM and the Activity [6] was 90.8%. The Activity [7] was 7.82%, the Activity [8] was 1.28% and the Activity [9] was 0.147%. For the same compound, the Activity [10] was 86.5%, the Activity [11] was 10.5% and the Activity [12] was 2.77%. It also gave an Activity [13] of 0.276%, an Activity [14] of 0.583% and an Activity [15] of 0.349%. For the same compound, the Activity [16] was 73.6%, the Activity [17] was 25.5% and the Activity [18] was 96.7%. It also gave an Activity [19] of 1.87%, an Activity [20] of 1.36% and an Activity [21] of 0.053%. It also gave an Activity [22] of 63.8%, an Activity [23] of 1.33% and an Activity [24] of 32.1%. It also gave an Activity [25] of 2.72%, an Activity [26] of 2.79% and an Activity [27] of 0.031%. The Activity [28] was 92.9%, the Activity [29] was 4.73% and the Activity [30] was “Active”. For the same compound, the Activity [31] was “Active” and the inhibition [32] was “Active”.
